Key:
Type in all cases: toxicity, cell-based
[1] = system: U2OS; experiment: Incucyte cell viability with U2OS; conditions: human, 10 µM, compound concentration 10 uM; further: filed as whole numbers so only -1 and 0 and 1 occur
[2] = system: HEK-293T; experiment: Incucyte cell viability with HEK293T; conditions: human, 10 µM, compound concentration 10 uM; further: filed as whole numbers so only -1 and 0 and 1 occur
[3] = system: Fibroblast; experiment: Incucyte cell viability with human fibroblast; conditions: 10 µM, compound concentration 10 uM; further: filed as whole numbers so only -1 and 0 and 1 occur
[4] = system: Fibroblast; experiment: Multiplex assay against human fibroblast
Procedure, shortened: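 Values for tubulin, mitochondrial-mass and membrane-permeability phenotypes are per cents of cells with healthy nuclei. These cells were identified by CellPathfinder machine-learning gating of live cells that had been stained at seeding with Hoechst33342, BioTracker Green Microtubule Cytoskeleton Dye, MitoTracker Red and Annexin V Alexa Fluor 680 and imaged on a CQ1 microscope at 37°C and 5% CO2 after compound addition. The gating first set Hoechst high-intensity objects apart from normal cells, then split normal cells into healthy, pyknosed or fragmented nuclei, and pyknosed cells into mitotic or apoptotic.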

[5] = 6 h, replicate number 1, timepoint 6 hours
[6] = 12 h, replicate number 1, timepoint 12 hours
[7] = 12 h, replicate number 2, timepoint 12 hours
[8] = 18 h, replicate number 1, timepoint 18 hours
[9] = 24 h, replicate number 1, timepoint 24 hours
[10] = 24 h, replicate number 2, timepoint 24 hours
[11] = 12 h, 1 µM, compound concentration 1 uM, replicate 1
[12] = 12 h, 1 µM, compound concentration 1 uM, replicate 2
[13] = 12 h, 10 µM, compound concentration 10 uM, replicate 1
[14] = 12 h, 10 µM, compound concentration 10 uM, replicate 2
[15] = 24 h, 1 µM, compound concentration 1 uM, replicate 1
[16] = 24 h, 1 µM, compound concentration 1 uM, replicate 2
[17] = 24 h, 10 µM, compound concentration 10 uM, replicate 1
[18] = 24 h, 10 µM, compound concentration 10 uM, replicate 2

Question: For `c1ccc2oc(-c3csc(C4CCN(Cc5nc6ncccc6[nH]5)CC4)n3)cc2c1`, which “Growth Rate” value ([1]; 0 h, replicate number 2, timepoint 0 hours) is on record?
Answer: 1

Question: What about the “Growth Rate” value [1, 5] of the same compound?
Answer: 0

Question: What about the “Growth Rate” value [1, 6] of the same compound?
Answer: 0

Question: What about the “Growth Rate” value [1, 7] of the same compound?
Answer: 1

Question: And the “Growth Rate” value [1, 8]?
Answer: 0

Question: And the “Growth Rate” value [1, 9]?
Answer: 1

Question: And the “Growth Rate” value [1, 10]?
Answer: 0

Question: And the “Growth Rate” value [2, 5]?
Answer: 0

Question: And the “Growth Rate” value [2, 6]?
Answer: 0

Question: What about the “Growth Rate” value [2, 8] of the same compound?
Answer: 0

Question: And the “Growth Rate” value [2, 9]?
Answer: 0

Question: And the “Growth Rate” value [3, 5]?
Answer: 0

Question: And the “Growth Rate” value [3, 6]?
Answer: 0

Question: And the “Growth Rate” value [3, 7]?
Answer: 1

Question: And the “Growth Rate” value [3, 8]?
Answer: 0

Question: What about the “Growth Rate” value ([3]; 18 h, replicate number 2, timepoint 18 hours) of the same compound?
Answer: 1

Question: And the “Growth Rate” value [3, 9]?
Answer: 0

Question: What about the “Growth Rate” value [3, 10] of the same compound?
Answer: 1

Question: What about the “Population Apoptotic (%)” value [4, 11] of the same compound?
Answer: 73%

Question: And the “Population Fragmented Nuclei (%)” value [4, 11]?
Answer: 30%

Question: What about the “Population Healthy Nuclei (%)” value [4, 11] of the same compound?
Answer: 55%

Question: And the “Population Hoechst High Intensity Objects (%)” value [4, 11]?
Answer: 15%

Question: What about the “Population Membrane Permeable-Phenotype (%)” value [4, 11] of the same compound?
Answer: 9%

Question: What about the “Population Mitochondria Different-Phenotype (%)” value [4, 11] of the same compound?
Answer: 10%

Question: And the “Population Mitotic Cells (%)” value [4, 11]?
Answer: 26%

Question: What about the “Population Normal (%)” value [4, 11] of the same compound?
Answer: 85%

Question: What about the “Population Pyknosed Nuclei (%)” value [4, 11] of the same compound?
Answer: 13%

Question: And the “Population Tubulin-Different-Phenotype (%)” value [4, 11]?
Answer: 12%

Question: And the “Total Cell Count” value [4, 11]?
Answer: 160

Question: And the “Population Apoptotic (%)” value [4, 12]?
Answer: 25%

Question: What about the “Population Fragmented Nuclei (%)” value [4, 12] of the same compound?
Answer: 59%

Question: What about the “Population Healthy Nuclei (%)” value [4, 12] of the same compound?
Answer: 28%

Question: And the “Population Hoechst High Intensity Objects (%)” value [4, 12]?
Answer: 34%

Question: And the “Population Membrane Permeable-Phenotype (%)” value [4, 12]?
Answer: 15%

Question: And the “Population Mitochondria Different-Phenotype (%)” value [4, 12]?
Answer: 5%

Question: And the “Population Mitotic Cells (%)” value [4, 12]?
Answer: 75%

Question: And the “Population Normal (%)” value [4, 12]?
Answer: 65%

Question: What about the “Population Pyknosed Nuclei (%)” value [4, 12] of the same compound?
Answer: 11%

Question: What about the “Population Tubulin-Different-Phenotype (%)” value [4, 12] of the same compound?
Answer: 26%

Question: What about the “Total Cell Count” value [4, 12] of the same compound?
Answer: 103

Question: And the “Population Apoptotic (%)” value [4, 13]?
Answer: 63%

Question: And the “Population Fragmented Nuclei (%)” value [4, 13]?
Answer: 25%

Question: What about the “Population Healthy Nuclei (%)” value [4, 13] of the same compound?
Answer: 55%

Question: What about the “Population Hoechst High Intensity Objects (%)” value [4, 13] of the same compound?
Answer: 11%

Question: What about the “Population Membrane Permeable-Phenotype (%)” value [4, 13] of the same compound?
Answer: 3%

Question: And the “Population Mitochondria Different-Phenotype (%)” value [4, 13]?
Answer: 1%

Question: What about the “Population Mitotic Cells (%)” value [4, 13] of the same compound?
Answer: 36%

Question: And the “Population Normal (%)” value [4, 13]?
Answer: 88%

Question: And the “Population Pyknosed Nuclei (%)” value [4, 13]?
Answer: 19%

Question: What about the “Population Tubulin-Different-Phenotype (%)” value [4, 13] of the same compound?
Answer: 4%

Question: What about the “Total Cell Count” value [4, 13] of the same compound?
Answer: 190

Question: What about the “Population Apoptotic (%)” value [4, 14] of the same compound?
Answer: 66%

Question: And the “Population Fragmented Nuclei (%)” value [4, 14]?
Answer: 65%

Question: What about the “Population Healthy Nuclei (%)” value [4, 14] of the same compound?
Answer: 28%

Question: What about the “Population Hoechst High Intensity Objects (%)” value [4, 14] of the same compound?
Answer: 35%

Question: What about the “Population Membrane Permeable-Phenotype (%)” value [4, 14] of the same compound?
Answer: 21%

Question: And the “Population Mitochondria Different-Phenotype (%)” value [4, 14]?
Answer: 0%

Question: And the “Population Mitotic Cells (%)” value [4, 14]?
Answer: 33%

Question: What about the “Population Normal (%)” value [4, 14] of the same compound?
Answer: 64%

Question: What about the “Population Pyknosed Nuclei (%)” value [4, 14] of the same compound?
Answer: 6%

Question: What about the “Population Tubulin-Different-Phenotype (%)” value [4, 14] of the same compound?
Answer: 0%

Question: And the “Total Cell Count” value [4, 14]?
Answer: 76

Question: What about the “Population Apoptotic (%)” value [4, 15] of the same compound?
Answer: 50%

Question: And the “Population Fragmented Nuclei (%)” value [4, 15]?
Answer: 38%

Question: What about the “Population Healthy Nuclei (%)” value [4, 15] of the same compound?
Answer: 51%

Question: And the “Population Hoechst High Intensity Objects (%)” value [4, 15]?
Answer: 12%

Question: What about the “Population Membrane Permeable-Phenotype (%)” value [4, 15] of the same compound?
Answer: 10%

Question: What about the “Population Mitochondria Different-Phenotype (%)” value [4, 15] of the same compound?
Answer: 4%

Question: What about the “Population Mitotic Cells (%)” value [4, 15] of the same compound?
Answer: 50%

Question: And the “Population Normal (%)” value [4, 15]?
Answer: 87%

Question: What about the “Population Pyknosed Nuclei (%)” value [4, 15] of the same compound?
Answer: 9%

Question: And the “Population Tubulin-Different-Phenotype (%)” value [4, 15]?
Answer: 17%

Question: And the “Total Cell Count” value [4, 15]?
Answer: 165

Question: And the “Population Apoptotic (%)” value [4, 16]?
Answer: 25%

Question: What about the “Population Fragmented Nuclei (%)” value [4, 16] of the same compound?
Answer: 64%

Question: What about the “Population Healthy Nuclei (%)” value [4, 16] of the same compound?
Answer: 28%

Question: What about the “Population Hoechst High Intensity Objects (%)” value [4, 16] of the same compound?
Answer: 39%

Question: What about the “Population Membrane Permeable-Phenotype (%)” value [4, 16] of the same compound?
Answer: 25%

Question: What about the “Population Mitochondria Different-Phenotype (%)” value [4, 16] of the same compound?
Answer: 0%

Question: And the “Population Mitotic Cells (%)” value [4, 16]?
Answer: 75%

Question: What about the “Population Normal (%)” value [4, 16] of the same compound?
Answer: 60%

Question: What about the “Population Pyknosed Nuclei (%)” value [4, 16] of the same compound?
Answer: 7%

Question: And the “Population Tubulin-Different-Phenotype (%)” value [4, 16]?
Answer: 25%

Question: And the “Total Cell Count” value [4, 16]?
Answer: 92

Question: What about the “Population Apoptotic (%)” value [4, 17] of the same compound?
Answer: 90%

Question: And the “Population Fragmented Nuclei (%)” value [4, 17]?
Answer: 26%

Question: And the “Population Healthy Nuclei (%)” value [4, 17]?
Answer: 59%

Question: And the “Population Hoechst High Intensity Objects (%)” value [4, 17]?
Answer: 11%

Question: What about the “Population Membrane Permeable-Phenotype (%)” value [4, 17] of the same compound?
Answer: 2%

Question: And the “Population Mitochondria Different-Phenotype (%)” value [4, 17]?
Answer: 0%

Question: What about the “Population Mitotic Cells (%)” value [4, 17] of the same compound?
Answer: 9%

Question: And the “Population Normal (%)” value [4, 17]?
Answer: 88%

Question: And the “Population Pyknosed Nuclei (%)” value [4, 17]?
Answer: 13%

Question: And the “Population Tubulin-Different-Phenotype (%)” value [4, 17]?
Answer: 2%

Question: And the “Total Cell Count” value [4, 17]?
Answer: 183

Question: And the “Population Apoptotic (%)” value [4, 18]?
Answer: 100%

Question: What about the “Population Fragmented Nuclei (%)” value [4, 18] of the same compound?
Answer: 59%

Question: What about the “Population Healthy Nuclei (%)” value [4, 18] of the same compound?
Answer: 34%

Question: What about the “Population Hoechst High Intensity Objects (%)” value [4, 18] of the same compound?
Answer: 34%

Question: And the “Population Membrane Permeable-Phenotype (%)” value [4, 18]?
Answer: 13%

Question: What about the “Population Mitochondria Different-Phenotype (%)” value [4, 18] of the same compound?
Answer: 6%

Question: And the “Population Mitotic Cells (%)” value [4, 18]?
Answer: 0%

Question: And the “Population Normal (%)” value [4, 18]?
Answer: 65%

Question: And the “Population Pyknosed Nuclei (%)” value [4, 18]?
Answer: 6%

Question: What about the “Population Tubulin-Different-Phenotype (%)” value [4, 18] of the same compound?
Answer: 0%

Question: What about the “Total Cell Count” value [4, 18] of the same compound?
Answer: 67
